# In the library only some 1.8% were active in any assay of this set; here they are far more common.
# hK5 inh – human KLK5 protease inhibitors, primary screen, biochemical, 1536-well. Kallikrein-5 (Homo sapiens), Q9Y337. 210,000 tested, 0.59% active. AID 873, 2007. recombinant hK5, fluorogenic AMC substrate cleavage. inhibition, % at 5 µM;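 active means inhibition of 40% or more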;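 further: 0% = enzyme controls without compound and 100% = no-enzyme blanks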
# Target sequence (Q9Y337 67-293 limits assumed): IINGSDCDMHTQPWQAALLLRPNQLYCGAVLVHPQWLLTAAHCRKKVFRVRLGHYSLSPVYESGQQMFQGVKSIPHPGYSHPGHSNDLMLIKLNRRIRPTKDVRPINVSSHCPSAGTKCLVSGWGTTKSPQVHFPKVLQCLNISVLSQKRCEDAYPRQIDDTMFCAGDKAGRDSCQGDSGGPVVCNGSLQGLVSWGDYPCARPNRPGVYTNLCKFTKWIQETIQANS
# Platelet DG rel – inhibitors of platelet dense granule secretion, primary screen, cell-based, MLPCN, human platelets | human platelet-rich plasma, SFLLRN dense granule ATP release, luminescence | inhibition, %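 (compounds screened at 7.5 µM in platelet-rich plasma)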 | 300,000 tested, 0.22% active;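 active means mean replicate score, as percent of positive control, at or above 50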
# Wee1 degr inh – Wee1 degradation inhibitors, primary screen, cell-based, HeLa, Wee1K328M-luciferase, luminescence. reporter increase, % at 5 µM. 220,000 tested, 1.2% active. HeLa Luc-Wee1K328M stability; 100% = proteasome inhibitor MG132 effect;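 active means activation above the mean of all tested compounds plus 3 SD, set per screening run, cut at about 8.8% in these data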;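 further: cells exposed to compound for 20 h before luminescence read; 0% = DMSO alone and 100% = MG132 at 30 µM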
# thrombin 1536 – human alpha-thrombin inhibitors, primary screen, counter-screen for coagulation protease inhibitor project, biochemical, 1536-well, fluorogenic AMC substrate. Boc-VPR-AMC fluorogenic substrate cleavage. inhibition, % at 5 µM. 220,000 tested, 0.26% active. AID 1046, 2008;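 active means inhibition at or above 40%; inactive means inhibition below 40%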;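 further: 0% = enzyme with no compound and 100% = wells without enzyme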
#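 signal = AMC fluorescence, 355/460 nm | material = human alpha-thrombin enzyme | control set = enzyme without compound as high, wells lacking enzyme as low | times = reaction at room temperature | read-out basis = percent inhibition scaled between no-compound controls and no-enzyme blanks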
# FXIIa inh 1536 – human FXIIa protease inhibitors, primary screen, biochemical, 1536-well. purified FXIIa, Boc-QGR-AMC fluorogenic substrate, 2 h. inhibition, % at 5 µM. 220,000 tested, 0.3% active. AID 800, 2007; in the data active means inhibition above about 40%;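 further: 0% = enzyme with no compound and 100% = blank without enzyme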
# FXIa inh 1536 – human FXIa protease inhibitors, primary screen, biochemical, 1536-well. Coagulation factor XI (Homo sapiens), P03951. AID 798, 2007. inhibition, % at 5 µM. 220,000 tested, 0.14% active. purified FXIa, Boc-Glu-Ala-Arg-AMC fluorogenic substrate;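 active means inhibition of at least 40%; inactive means inhibition below 40%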;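 further: fluorescence of freed AMC excited at 355 nm; 0% = enzyme without compound and 100% = no enzyme blank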
# Starred values were filed as active, the others as inactive; . = no result shown.
SMILES,hK5 inh,Platelet DG rel,Wee1 degr inh,thrombin 1536,FXIIa inh 1536,FXIa inh 1536
Cc1ccccc1N=CC1=C(O)c2ccccc2C1=O,-5.3,57.6*,-0.6,0.1,5.5,-1.0
CCOC(=O)CSc1nnnn1-c1cccc2ccccc12,56.9*,29.8,-1.6,19.3,3.0,13.9
CN(C)S(=O)(=O)c1ccc(Cl)c(NC(=O)COC(=O)c2cc(-c3ccccc3)nc3ccccc23)c1,-7.0,-52.3,-1.7,2.7,12.9,8.9
COCC(=O)n1nc(-c2ccc(C)cc2)nc1NCc1ccc(F)cc1,-17.2,.,3.3,79.0*,-6.0,-5.8
COCC(=O)OCC(=O)Nc1cc(C)c(C)cc1[N+](=O)[O-],-18.7,1.1,17.4*,-4.5,10.8,8.6
CN(Cc1ccno1)Cc1cn(Cc2ccccc2)nc1-c1ccc2c(c1)OCO2,-2.5,10.4,1.4,-11.9,3.6,-1.0
O=C(Nc1ccc(N2CCCCC2)cc1)c1ccccn1,0.5,74.5*,-6.2,-21.1,-2.6,0.5
COc1ccc(NC(=O)c2noc3c2CCC3)cc1,-5.6,19.3,1.3,-6.2,8.2,-3.2
CS(=O)(=O)N1CCN=C1SCc1ccc([N+](=O)[O-])cc1,-8.1,-4.9,9.1*,1.0,-0.2,-3.5
Cc1cc(/C=C2\SC(=S)N(C)C2=O)c(C)n1-c1cccc(O)c1,24.3,14.5,1.3,5.4,6.7,64.9*
NS(=O)(=O)c1cccc(NC(=O)CSc2nnnn2-c2ccccc2)c1,3.1,-3.6,-3.4,-3.9,6.2,-4.6
CC(=O)Nc1nc(COc2ccc3ccccc3c2)cs1,-11.4,2.8,7.0,3.0,16.9,7.1
O=C(C[n+]1cccc(CNC(=O)c2ccc(OC(F)F)cc2)c1)Nc1cc(C(F)(F)F)ccc1Cl,61.3*,-5.7,0.3,36.0,23.9,10.2
Cn1c(SCC(=O)N2CCCC2)nc2cccnc21,-4.9,-1.1,-1.4,0.3,10.3,2.2
CCOC(=O)c1c(C)[nH]c(C)c1C(=O)CN1C(=O)NC(CC(C)C)C1=O (stereo not drawn),-7.3,3.4,9.4*,-0.2,10.3,1.9
CCOC(=O)c1ccc(-c2csc(NC(=O)CN3CCC(C)CC3)n2)cc1,.,9.6,.,.,.,.
Cc1nnc(NC(=O)c2c(F)c(F)c(F)c(F)c2F)s1,33.0,-1.4,-1.7,16.9,49.7*,10.8
CCC(C)(C(=O)NC1CCCCC1)N(Cc1ccco1)C(=O)c1ccccn1 (stereo not drawn),-21.6,-0.6,-1.0,2.5,54.1*,19.6
O=C1OCC2=C1C(c1ccccc1)CC(=O)N2c1ccc(F)cc1 (stereo not drawn),.,27.3,3.9,-2.2,7.7,0.4
O=c1ccc(-c2ccc(S(=O)(=O)Nc3cccc(Br)c3)o2)n[nH]1,.,-25.6,.,.,.,.
COc1ccccc1NC(=S)NNC(=O)c1ccccc1Br,-86.0,0.7,1.3,-9.3,10.5,3.5
Cc1cc(NC(=O)CSc2nc3ccccc3c(=O)n2-c2ccccc2)no1,43.3*,1.5,3.5,1.6,16.1,1.5
CCOC(=O)c1nn(-c2ccc(Cl)cc2C)ccc1=O,.,0.1,.,.,.,.
O=C(CSc1ccc(-c2cccnc2)nn1)Nc1ccc(F)cc1,.,-11.2,.,.,.,.
Nc1c(S(=O)(=O)c2ccccc2)cnc2c(-c3ccc(F)cc3)cnn12,3.0,1.3,0.2,0.7,23.2,16.6
SMILES,hK5 inh,Platelet DG rel,Wee1 degr inh,thrombin 1536,FXIIa inh 1536,FXIa inh 1536
COc1cccc(-n2c(SCC(=O)Nc3ccc4c(c3)CCC4)nc3ccccc3c2=O)c1,44.6*,-14.1,3.6,53.8*,11.6,-0.5
O=C(Nc1ccc(N2CCOCC2)cc1)c1cn2ccccc2n1,-19.6,68.4*,-0.9,-4.0,8.1,5.5
O=C1CCN(CCCc2ccccc2)CCN1[C@H](CO)Cc1ccccc1,.,-0.8,.,.,.,.
Cc1cc2nc(C)n(CCCNC(=O)Nc3ccc(F)cc3)c2cc1C,-15.1,-1.7,1.3,-5.6,-9.0,-3.5
N#C/C(=C\c1ccc(Cl)cc1)c1n[nH]c(Cn2cncn2)n1,-18.1,-2.9,0.1,-5.2,11.8,-5.5
COc1ccc(/C=N/NC(=O)CCn2cnc(-c3ccccc3)c2-c2ccccc2)cc1OC,21.7,1.5,10.6*,-6.2,-2.1,-5.5
O=C(NC(=S)N1CCN(C/C=C/c2ccccc2)CC1)c1ccco1,-1.2,-2.1,9.6*,-3.3,6.7,2.5
Cc1ccc(CCNC(=O)C2CCCN(C(=O)c3cc4sccc4n3C)C2)cc1 (stereo not drawn),46.6*,1.4,1.0,27.8,6.8,9.4
CC(C)(C)OC(=O)N1CCC[C@H]1c1nnc(SCC(=O)Nc2ccc(Br)cc2)o1,-6.7,-2.1,-3.3,-0.6,-1.7,-6.1
O=C(CC(SCCO)c1ccc(F)cc1)c1ccco1 (stereo not drawn),-14.7,-3.5,-0.4,-1.4,10.5,0.4
O=C(c1cc(C(=O)c2ccco2)cc(C(=O)c2ccco2)c1)c1ccco1,-22.2,1.3,10.7*,-2.9,10.5,7.9
Cc1ccccc1CN1CCSc2sccc2C1=O,-8.4,-5.3,-1.4,-5.5,2.4,-4.3
COc1ccc(C(C)=O)cc1CSc1nncn1-c1ccccc1,-2.0,19.5,2.7,-6.4,3.6,-3.3
COc1ccc(-n2nc3c(c2NC(=O)C(C)Oc2ccccc2)CS(=O)(=O)C3)cc1 (stereo not drawn),.,3.2,.,.,.,.
COc1cccc(-c2ccc(=O)n(CC(=O)Nc3ccc(S(=O)(=O)NCC(C)C)cc3)n2)c1,-1.3,-3.5,1.4,-12.0,5.0,-3.6
O=C1/C(=C\c2ccco2)SC(=S)N1Cc1ccccc1,1.4,-0.4,5.2,0.0,8.3,2.6
O=C(CSc1nnc(-c2cccc(S(=O)(=O)N3CCCC3)c2)n1-c1ccccc1)Nc1ccc(C(=O)O)cc1,.,-2.3,-0.3,-2.5,5.7,0.2
Cc1c(O)ccc(/C=N/Nc2nc(-c3cccnc3)nc3ccccc23)c1O,2.6,-0.7,1.8,0.7,5.5,-0.2
COc1ccc(/C=C(/NC(=O)c2cccc([N+](=O)[O-])c2)C(=O)O)cc1OC,-3.4,1.1,3.3,5.8,7.1,-0.4
CCCCC(=O)Nc1sc2c(c1-c1nc3ccccc3s1)CCN(C(C)=O)C2,-2.0,.,-1.9,6.2,20.0,-0.8
Nc1nc(COc2ccc3ccccc3c2)cs1,-12.6,-9.7,9.0*,-2.2,16.1,8.1

# Bioassay records deposited in PubChem BioAssay by several laboratories.
